For 27 compounds, inhibition and IC50 results are on record in ChEMBL document CHEMBL1147453, “3,4-Dihydroquinazoline derivatives as novel selective T-type Ca2+ channel blockers” (Bioorg Med Chem Lett, 2004).

The target in assay [1] is T1, Voltage-dependent T-type calcium channel subunit alpha-1G (Homo sapiens, UniProt O43497). Nature of the assay: In vitro inhibition of alpha-1G T-type [Ca2+] channels expressed in HEK293 cells at 10 uM. The format is functional, cell-based. Summed up: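 Whole-cell patch clamp on HEK293 cells expressing α1G T-type Ca2+ channels, test compound at 10 µM. Percent inhibition of T-type current reported as mean ± SEM from repeated runs (n ≥ 3).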
T1 sequence (O43497 whole entry): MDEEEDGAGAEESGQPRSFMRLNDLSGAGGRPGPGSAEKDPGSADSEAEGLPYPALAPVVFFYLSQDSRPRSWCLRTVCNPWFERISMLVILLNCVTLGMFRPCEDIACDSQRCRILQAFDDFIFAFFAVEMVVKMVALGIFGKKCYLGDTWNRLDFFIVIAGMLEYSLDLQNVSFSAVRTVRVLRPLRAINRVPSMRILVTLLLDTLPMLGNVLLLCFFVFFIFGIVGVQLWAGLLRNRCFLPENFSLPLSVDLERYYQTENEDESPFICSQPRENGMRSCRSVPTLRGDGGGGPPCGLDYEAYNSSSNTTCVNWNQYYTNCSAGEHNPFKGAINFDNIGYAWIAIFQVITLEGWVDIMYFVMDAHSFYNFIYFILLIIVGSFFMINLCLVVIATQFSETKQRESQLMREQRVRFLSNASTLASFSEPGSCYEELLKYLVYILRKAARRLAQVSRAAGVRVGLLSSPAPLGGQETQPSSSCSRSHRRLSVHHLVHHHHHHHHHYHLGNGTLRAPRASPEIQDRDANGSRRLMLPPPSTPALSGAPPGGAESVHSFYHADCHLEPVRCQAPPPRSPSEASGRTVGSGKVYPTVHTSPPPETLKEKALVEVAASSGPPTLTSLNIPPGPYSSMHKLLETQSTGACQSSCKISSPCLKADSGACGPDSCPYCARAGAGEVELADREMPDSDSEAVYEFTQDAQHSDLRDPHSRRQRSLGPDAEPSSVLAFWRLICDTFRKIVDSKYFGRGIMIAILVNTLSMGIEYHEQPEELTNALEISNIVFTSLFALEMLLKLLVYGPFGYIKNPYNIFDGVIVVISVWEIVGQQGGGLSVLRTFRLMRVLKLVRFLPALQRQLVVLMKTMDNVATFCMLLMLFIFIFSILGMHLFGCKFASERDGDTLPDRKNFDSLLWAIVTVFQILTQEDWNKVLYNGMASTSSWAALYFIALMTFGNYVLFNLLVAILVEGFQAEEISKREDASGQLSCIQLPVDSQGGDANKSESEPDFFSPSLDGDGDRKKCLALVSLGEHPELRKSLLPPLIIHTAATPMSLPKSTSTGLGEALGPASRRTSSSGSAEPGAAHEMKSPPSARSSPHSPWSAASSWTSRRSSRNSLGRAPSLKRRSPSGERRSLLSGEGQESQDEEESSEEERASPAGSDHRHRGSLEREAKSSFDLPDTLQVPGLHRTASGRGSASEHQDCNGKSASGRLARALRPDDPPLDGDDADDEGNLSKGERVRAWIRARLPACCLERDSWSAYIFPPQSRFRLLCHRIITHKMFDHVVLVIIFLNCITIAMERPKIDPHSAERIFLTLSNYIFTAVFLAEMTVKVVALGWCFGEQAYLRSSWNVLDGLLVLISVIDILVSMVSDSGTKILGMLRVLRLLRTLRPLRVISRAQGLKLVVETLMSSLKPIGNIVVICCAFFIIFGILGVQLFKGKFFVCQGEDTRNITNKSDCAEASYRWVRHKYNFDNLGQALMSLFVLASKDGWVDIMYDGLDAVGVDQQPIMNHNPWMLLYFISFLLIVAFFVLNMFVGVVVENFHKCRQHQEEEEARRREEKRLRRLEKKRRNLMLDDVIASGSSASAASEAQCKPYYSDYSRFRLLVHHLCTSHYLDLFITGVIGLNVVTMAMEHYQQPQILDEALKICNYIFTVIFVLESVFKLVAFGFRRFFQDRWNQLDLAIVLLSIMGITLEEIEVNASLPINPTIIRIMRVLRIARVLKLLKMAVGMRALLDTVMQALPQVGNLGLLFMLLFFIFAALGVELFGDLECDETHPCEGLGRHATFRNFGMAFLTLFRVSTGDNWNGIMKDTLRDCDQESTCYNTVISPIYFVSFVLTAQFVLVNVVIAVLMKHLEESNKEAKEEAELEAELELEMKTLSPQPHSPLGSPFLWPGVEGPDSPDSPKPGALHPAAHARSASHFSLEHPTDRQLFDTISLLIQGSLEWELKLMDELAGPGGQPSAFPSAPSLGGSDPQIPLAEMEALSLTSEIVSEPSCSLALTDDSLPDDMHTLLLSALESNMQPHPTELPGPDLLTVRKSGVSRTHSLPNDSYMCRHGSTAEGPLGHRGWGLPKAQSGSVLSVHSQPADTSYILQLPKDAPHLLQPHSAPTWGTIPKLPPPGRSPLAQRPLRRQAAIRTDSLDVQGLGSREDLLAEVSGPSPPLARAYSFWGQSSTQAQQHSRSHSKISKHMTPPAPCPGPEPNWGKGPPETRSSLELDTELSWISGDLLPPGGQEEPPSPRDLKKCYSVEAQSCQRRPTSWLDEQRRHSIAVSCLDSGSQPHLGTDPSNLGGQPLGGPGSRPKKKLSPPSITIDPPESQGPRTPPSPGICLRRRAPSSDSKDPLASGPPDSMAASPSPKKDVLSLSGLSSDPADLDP

Assay [2] addresses T1, Voltage-dependent T-type calcium channel subunit alpha-1G. Nature of the assay: Concentration of the compounds required for inhibition of HEK293 cells (alpha1G T-type). It is filed as functional, cell-based.
Assay [3] addresses Voltage-dependent T-type calcium channel subunit alpha-1H (Homo sapiens) (UniProt O95180). Nature of the assay: In vitro inhibitory effect on alpha-1H T-type [Ca2+] channels expressed in Xenopus oocytes at 100 uM. The format is functional, cell-based. The following applies: Oocyte. The gist of the method:
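Preliminary screen at 100 µM on α1H T-type Ca2+ channels expressed in Xenopus oocytes, recorded by two-electrode voltage clamp. Output is percent inhibition of current.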

In assay [4] the target is T1, Voltage-dependent T-type calcium channel subunit alpha-1G. Kind of assay: In vitro inhibition of alpha-1G T-type [Ca2+] channels expressed in HEK293 cells. It is filed as functional, cell-based. Summed up:
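α1G T-type Ca2+ currents recorded in HEK293 cells by whole-cell patch clamp. IC50 is the molar concentration giving 50% inhibition of α1G current, obtained by fitting raw data to dose–response curves.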

Assay [5] in a line: Inhibition of LVA T-type [Ca2+] channels of major pelvic ganglion (MPG) neurons at 10 uM. It is filed as functional. Summed up: (§1)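 Major pelvic ganglion (MPG) neurons, compound at 10 µM. Percent inhibition measured for both LVA (T-type) and HVA (N-type) Ca2+ currents, as part of an ion-channel selectivity screen that also covered Na+ channels.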
Assay [6] addresses Voltage-dependent N-type calcium channel subunit alpha-1B (Homo sapiens) (UniProt Q00975). Nature of the assay: Inhibition of HVA N-type [Ca2+] channels of major pelvic ganglion (MPG) neurons at 10 uM. It is filed as functional. Summed up: as §1

The structures appear in SMILES notation.

Chain of Voltage-dependent T-type calcium channel subunit alpha-1H (Homo sapiens) (O95180 whole entry): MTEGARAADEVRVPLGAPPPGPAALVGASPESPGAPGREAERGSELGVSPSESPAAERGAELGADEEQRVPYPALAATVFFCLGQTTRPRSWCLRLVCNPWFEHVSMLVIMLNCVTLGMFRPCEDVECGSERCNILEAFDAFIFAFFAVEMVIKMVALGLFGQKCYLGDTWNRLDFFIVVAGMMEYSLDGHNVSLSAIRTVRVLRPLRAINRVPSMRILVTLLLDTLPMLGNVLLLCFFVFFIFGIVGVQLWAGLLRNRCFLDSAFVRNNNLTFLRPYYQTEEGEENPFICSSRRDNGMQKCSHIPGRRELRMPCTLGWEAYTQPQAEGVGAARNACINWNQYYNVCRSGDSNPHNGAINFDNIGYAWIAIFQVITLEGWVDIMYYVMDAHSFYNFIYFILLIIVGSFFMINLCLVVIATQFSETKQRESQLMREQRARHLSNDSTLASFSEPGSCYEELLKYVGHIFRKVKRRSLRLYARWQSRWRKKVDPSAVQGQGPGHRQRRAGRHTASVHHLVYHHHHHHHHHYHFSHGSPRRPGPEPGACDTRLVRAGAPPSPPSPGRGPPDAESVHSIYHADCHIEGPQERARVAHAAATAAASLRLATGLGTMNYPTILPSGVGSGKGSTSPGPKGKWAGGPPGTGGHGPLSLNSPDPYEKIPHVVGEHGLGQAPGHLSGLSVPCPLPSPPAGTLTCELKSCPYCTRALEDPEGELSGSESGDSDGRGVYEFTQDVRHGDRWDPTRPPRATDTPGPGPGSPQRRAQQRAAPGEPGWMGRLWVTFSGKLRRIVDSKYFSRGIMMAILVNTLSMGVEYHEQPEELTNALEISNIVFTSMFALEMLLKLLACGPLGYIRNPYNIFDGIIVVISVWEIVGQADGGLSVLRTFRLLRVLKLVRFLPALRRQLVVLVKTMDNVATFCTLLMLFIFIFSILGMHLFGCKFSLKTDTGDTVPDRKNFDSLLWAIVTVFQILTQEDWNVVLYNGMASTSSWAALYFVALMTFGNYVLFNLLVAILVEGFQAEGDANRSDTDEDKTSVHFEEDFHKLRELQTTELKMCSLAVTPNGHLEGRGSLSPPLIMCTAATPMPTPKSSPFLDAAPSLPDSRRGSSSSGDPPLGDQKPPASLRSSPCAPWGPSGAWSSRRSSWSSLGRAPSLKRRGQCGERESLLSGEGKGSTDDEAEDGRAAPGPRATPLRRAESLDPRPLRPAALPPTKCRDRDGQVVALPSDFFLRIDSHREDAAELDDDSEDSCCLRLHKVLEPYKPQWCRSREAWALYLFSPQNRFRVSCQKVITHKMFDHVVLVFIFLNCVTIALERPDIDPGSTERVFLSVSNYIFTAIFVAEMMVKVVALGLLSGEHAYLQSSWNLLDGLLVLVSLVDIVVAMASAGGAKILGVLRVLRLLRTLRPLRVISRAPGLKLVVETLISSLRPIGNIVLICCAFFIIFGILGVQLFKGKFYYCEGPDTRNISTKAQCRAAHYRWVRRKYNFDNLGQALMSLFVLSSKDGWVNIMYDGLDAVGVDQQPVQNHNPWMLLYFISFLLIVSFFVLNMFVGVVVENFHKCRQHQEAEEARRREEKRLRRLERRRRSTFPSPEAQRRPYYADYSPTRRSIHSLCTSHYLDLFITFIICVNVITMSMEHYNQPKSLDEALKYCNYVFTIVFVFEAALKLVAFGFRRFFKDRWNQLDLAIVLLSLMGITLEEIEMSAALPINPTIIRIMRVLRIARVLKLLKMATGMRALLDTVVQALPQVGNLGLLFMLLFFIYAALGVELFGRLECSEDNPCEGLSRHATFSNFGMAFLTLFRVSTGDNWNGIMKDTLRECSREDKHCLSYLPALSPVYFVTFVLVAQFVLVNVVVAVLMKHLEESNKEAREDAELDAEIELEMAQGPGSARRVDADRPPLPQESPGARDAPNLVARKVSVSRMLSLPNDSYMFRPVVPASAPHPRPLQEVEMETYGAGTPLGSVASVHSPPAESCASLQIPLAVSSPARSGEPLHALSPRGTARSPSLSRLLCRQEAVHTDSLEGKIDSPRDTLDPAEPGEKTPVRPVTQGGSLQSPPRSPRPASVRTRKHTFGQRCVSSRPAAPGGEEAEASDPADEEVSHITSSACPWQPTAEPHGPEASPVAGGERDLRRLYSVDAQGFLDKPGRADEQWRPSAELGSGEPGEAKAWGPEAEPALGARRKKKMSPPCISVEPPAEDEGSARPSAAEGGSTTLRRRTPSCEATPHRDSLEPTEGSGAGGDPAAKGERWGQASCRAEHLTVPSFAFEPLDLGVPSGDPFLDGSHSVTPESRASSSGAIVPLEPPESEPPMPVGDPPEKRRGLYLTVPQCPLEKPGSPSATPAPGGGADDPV

Take `COC(=O)CC1c2ccccc2N=C(N2CCCCC2)N1c1ccccc1` (stereo unspecified): the inhibition in assay [1] is 18.3%; in assay [3] it was 11.5%. For the same compound, the IC50 in assay [2] was 27.7 µM.

As to `CN1CCN(C2=Nc3ccccc3C(CC(=O)OCc3ccccc3)N2c2ccccc2)CC1` (stereo unspecified), the inhibition in assay [3] was 32.7%.

Turning to `COC(=O)CC1c2ccccc2N=C(N2CCN(C)CC2)N1c1ccccc1` (stereo unspecified), in assay [3], the inhibition came out at 15%.

Regarding `COC(=O)CC1c2ccccc2N=C(N2CCOCC2)N1C1CCCCC1` (stereo unspecified), in assay [3], the inhibition stood at 12.2%.

As for `O=C(O)CC1c2ccccc2N=C(c2ccccc2)N1c1ccccc1` (stereo unspecified), the inhibition in assay [3] worked out at 7.2%.

Take `CN1CCN(C2=Nc3ccccc3C(CC(=O)NCc3ccccc3)N2c2ccccc2)CC1` (stereo unspecified): the inhibition came out at 29% in assay [1] and 70.3% in assay [3]. Also, the IC50 in assay [2] turned out to be 35.8 µM.

As for `COC(=O)CC1c2ccccc2N=C(N2CCCCC2)N1C(C)C` (stereo unspecified), the inhibition in assay [3] was 8%.

Regarding `COC(=O)CC1c2ccccc2N=C(c2ccccc2)N1c1ccccc1` (stereo unspecified), the values for the inhibition in assay [4] and in assay [3] were 50% and 51.5%, respectively. The concentration for half-maximal inhibition (IC50) in assay [2] was found to be 10.7 µM.

Regarding `O=C(O)CC1c2ccccc2N=C(N2CCCCC2)N1c1ccccc1` (stereo unspecified), in assay [3], the inhibition stood at 8%.

As to `Nc1ccc(CNC(=O)CC2c3ccccc3N=C(N3CCCCC3)N2c2ccccc2)cc1` (stereo unspecified), the figures for the inhibition in assay [1], in assay [6] and in assay [3] were 43.5%, 18.4% and 66.8%, respectively. Moreover, the inhibition at 10 µM in assay [5] was 4.7%. In assay [2], the IC50 is 14.4 µM.

For the compound `O=C(CC1c2ccccc2N=C(N2CCCCC2)N1c1ccccc1)OCc1ccccc1` (stereo unspecified), the inhibition in assay [3] is 15.6%.

Regarding `Cc1ccc(S(=O)(=O)Nc2ccc(CNC(=O)CC3c4ccccc4N=C(N4CCCCC4)N3c3ccccc3)cc2)cc1` (stereo unspecified), the results for the inhibition in assay [1], in assay [6] and in assay [3] were 89.9%, 38.7% and 84.7%, respectively. At 10 µM the inhibition in assay [5] was 29%. For the same compound, in assay [2], the IC50 is 0.25 µM.

For `COCC(=O)O[C@]1(CCN(C)CCCc2nc3ccccc3[nH]2)CCc2cc(F)ccc2[C@@H]1C(C)C`, the results for the inhibition in assay [1] and in assay [3] were 95.9% and 86%, respectively.

In the case of `COC(=O)CC1c2ccccc2N=C(N2CCOCC2)N1C(C)C` (stereo unspecified), the inhibition in assay [3] was found to be 0%.

As for `O=C(CC1c2ccccc2N=C(c2ccccc2)N1c1ccccc1)NCc1ccccc1` (stereo unspecified), in assay [3], the inhibition was determined as 14.8%.

As to `O=C(CC1c2ccccc2N=C(N2CCCCC2)N1c1ccccc1)NCc1ccccc1` (stereo unspecified), the inhibition in assay [1] was 90.1%; in assay [6] it was 12%; in assay [3], 77%. In addition, the inhibition at 10 µM in assay [5] worked out at 76%. Further, in assay [2], the IC50 stood at 0.9 µM.

With `O=C(CC1c2ccccc2N=C(N2CCCCC2)N1c1ccccc1)NCc1ccc([N+](=O)[O-])cc1` (stereo unspecified), the figures for the inhibition in assay [1], in assay [6] and in assay [3] were 92.3%, 32.2% and 91.9%, respectively. In assay [5], this compound showed an inhibition at 10 µM of 37.7%. Also, the 50% inhibitory concentration (IC50) in assay [2] amounted to 2.5 µM.

`O=C(CC1c2ccccc2N=C(N2CCCCC2)N1c1ccccc1)NCc1ccc(NS(=O)(=O)c2ccc(F)cc2)cc1` (stereo unspecified): the inhibition in assay [1] worked out at 89%; in assay [6] it was 50.8%; in assay [3] it was 80.5%. Testing at 10 µM in assay [5] gave an inhibition of 49.6%. In assay [2], the IC50 was determined as 0.2 µM.

Regarding `COC(=O)CC1c2ccccc2N=C(N2CCN(C)CC2)N1C(C)C` (stereo unspecified), the inhibition in assay [3] came to 0%.

On to `O=C(CC1c2ccccc2N=C(c2ccccc2)N1c1ccccc1)OCc1ccccc1` (stereo unspecified), for which the inhibition in assay [3] is 14.2%.

Consider `O=C(O)CC1c2ccccc2N=C(N2CCOCC2)N1c1ccccc1` (stereo unspecified), for which the inhibition in assay [3] is 9%.

For `CN1CCN(C2=Nc3ccccc3C(CC(=O)O)N2c2ccccc2)CC1` (stereo unspecified), the inhibition in assay [3] came to 15%.

`COC(=O)CC1c2ccccc2N=C(N2CCCCC2)N1C1CCCCC1` (stereo unspecified): the inhibition in assay [3] is 27%.

Consider `O=C(CC1c2ccccc2N=C(N2CCOCC2)N1c1ccccc1)NCc1ccccc1` (stereo unspecified), for which the inhibition came out at 40.5% in assay [1] and 63.8% in assay [3]. In assay [2], the IC50 stood at 21.6 µM.

As to `O=C(CC1c2ccccc2N=C(N2CCOCC2)N1c1ccccc1)OCc1ccccc1` (stereo unspecified), the inhibition in assay [3] is 20.9%.

For `COC(=O)CC1c2ccccc2N=C(N2CCN(C)CC2)N1C1CCCCC1` (stereo unspecified), the inhibition in assay [3] is 3%.

As for `COC(=O)CC1c2ccccc2N=C(N2CCOCC2)N1c1ccccc1` (stereo unspecified), in assay [3], the inhibition is 14%.

For orientation: inhibition means the relative decrease from the control value, in per cent. As a reminder, the IC50 is the point on the concentration scale where inhibition reaches its midpoint.
